Assays:
Jurkat [1] = experiment: Selectivity ratio of IC50 for VOC channel in […] PC12-h5 cells over IC50 for CRAC channel in human Jurkat cells
[2] = Inhibition of CRAC channel-mediated calcium influx in human Jurkat cells; type: cell-based
Procedure, shortened: (§1)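 Jurkat cells (2 × 10⁶ cells/ml) loaded with 1 µM Fura-2/AM for 45 min at room temperature in HEPES buffer pH 7.4 (NaCl 137, KCl 5.8, MgCl₂ 1, CaCl₂ 2.5, glucose 5, HEPES 10 mM), then washed. Thapsigargin-induced Ca²⁺ influx read by 340/380 nm excitation, 500 nm emission, with cell-free compound fluorescence subtracted. IC50 taken from percent inhibition.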

[3] = Inhibition of VOC channel-mediated calcium influx in […] PC12-h5 cells; type: cell-based; details: Rattus norvegicus, PC-12
Procedure, shortened: (§2)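 PC12-h5 cells (1 × 10⁶ cells/ml) loaded with 1 µM Fura-2/AM for 45 min at room temperature in HEPES buffer pH 7.4, then washed. Depolarized with 50 mM KCl for 20 min. Intracellular Ca²⁺ measured at the 20 min endpoint from the 340/380 nm excitation ratio (500 nm emission), with compound autofluorescence subtracted.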

Mus musculus [4] = experiment: Inhibition of trinitrochlorobenzene-induced contact hypersensitivity in 1 hr before pretreated CD1 mouse assessed as ear swelling at 30 mg/kg, po; type: functional
Procedure, shortened: (§3)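 Mice challenged with TNCB on both sides of the ear pinna. Compound given orally 1 h before TNCB exposure, with 0.5% MC vehicle given orally to control animals. Ear thickness measured by dial gauge 24 h after challenge and swelling calculated from the pre-exposure value.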

Jurkat [5] = experiment: Inhibition of PHA-induced IL2 production in human Jurkat T lymphocytes; type: functional, cell-based
Procedure, shortened: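 Jurkat T cells (5 × 10⁶ cells/ml) stimulated with PHA (20 µg/ml) for 20 h. IL-2 in the supernatant quantified by human IL-2 ELISA.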

PC-12 = experiment: Inhibition of VOC channel-mediated calcium influx in […] PC12-h5 cells at 10 uM; type: cell-based; details: Rattus norvegicus
Procedure, shortened: as §2

Jurkat [6] = experiment: Inhibition of CRAC channel-mediated calcium influx in human Jurkat cells at 10 uM; type: cell-based
Procedure, shortened: as §1

Mus musculus [7] = experiment: Inhibition of trinitrochlorobenzene-induced contact hypersensitivity in 1 hr before orally pretreated CD1 mouse assessed as ear swelling; type: functional; details: CD1, po
Procedure, shortened: as §3

Rattus norvegicus = experiment: Inhibition of ovalbumin-induced airway eosinophilia in BN rat po dosed 1 hr before antigen challenge assessed as number of eosinophils in bronchoalveolar levage fluid after 24 hrs; type: functional; details: Lung
Procedure, shortened: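 Sensitized rats were challenged 3 weeks later with aerosolized 1% (w/v) ovalbumin for 15 min. Compound given orally 1 h before exposure. BAL performed 24 h after challenge. Total white cells counted with a blood cell counter. Eosinophils identified morphologically on smears and eosinophil number per animal calculated. ED50 derived.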

SMILES | Ratio IC50 (Jurkat [1]) | IC50 [2] | IC50 [3] | inhibition in vivo at 30 mg/kg (Mus musculus [4]) | IC50 (Jurkat [5]) | inhibition (PC-12) | inhibition (Jurkat [6]) | ED50 (Mus musculus [7]) | ED50 (Rattus norvegicus)
Cc1ccncc1C(=O)Nc1ccc(-n2nc(C(F)(F)F)cc2C(F)(F)F)cc1 | 20 | 0.29 µM | 6.3 µM |  |  |  |  |  | 
O=C(Nc1ccc(-n2nc(C(F)(F)F)cc2C(F)(F)F)cc1)c1cnccc1C(F)(F)F | 5 | 0.43 µM | 2 µM |  |  |  |  |  | 
COc1ccncc1C(=O)Nc1ccc(-n2nc(C(F)(F)F)cc2C(F)(F)F)cc1 | 21 | 0.23 µM | 4.8 µM |  |  |  |  |  | 
O=C(Nc1ccc(-n2nc(C(F)(F)F)cc2C(F)(F)F)cc1)c1cnccc1Cl | 32 | 0.16 µM | 5.1 µM | -18% | 0.018 µM |  |  |  | 
O=C(Nc1ccc(-n2nc(C(F)(F)F)cc2C(F)(F)F)cc1)c1nccs1 | > 22 | 0.46 µM |  |  |  | 37% |  |  | 
O=C(Nc1ccc(-n2nc(C(F)(F)F)cc2C(F)(F)F)cc1)c1cccnc1 | > 40 | 0.25 µM |  | 62% | 0.093 µM | 30% |  |  | 
O=C(Nc1ccc(-n2nc(C(F)(F)F)cc2C(F)(F)F)cc1)c1ccccn1 |  |  |  |  |  |  | 14% |  | 
Cc1ccc(-c2cc(C(F)(F)F)nn2-c2ccc(NC(=O)c3snnc3C)cc2)cc1 | 3.5 | 0.72 µM | 2.5 µM |  |  |  |  |  | 
Nc1ccncc1C(=O)Nc1ccc(-n2nc(C(F)(F)F)cc2C(F)(F)F)cc1 | 3.1 | 0.78 µM | 2.4 µM |  |  |  |  |  | 
Cc1ccnc(C)c1C(=O)Nc1ccc(-n2nc(C(F)(F)F)cc2C(F)(F)F)cc1 |  | 1.6 µM |  |  |  |  |  |  | 
Cc1nnsc1C(=O)Nc1ccc(-n2nc(C(F)(F)F)cc2C(F)(F)F)cc1 | 31 | 0.15 µM | 4.7 µM | 100% | 0.017 µM |  |  | 1.1 mg/kg | 2.4 mg/kg
O=C(Nc1ccc(-n2nc(C(F)(F)F)cc2C(F)(F)F)cc1)c1cnccc1O |  |  |  |  |  |  | 21% |  | 
Nc1cncc(C(=O)Nc2ccc(-n3nc(C(F)(F)F)cc3C(F)(F)F)cc2)c1 | > 37 | 0.27 µM |  | 59% | 0.16 µM | 14% |  |  | 4.4 mg/kg
Cc1nnsc1C(=O)Nc1ccc(-n2ccc(C(F)(F)F)n2)cc1 |  |  |  |  |  |  | 40% |  | 
O=C(Nc1ccc(-n2nc(C(F)(F)F)cc2C(F)(F)F)cc1)c1cccnc1Cl | 19 | 0.24 µM | 4.5 µM |  |  |  |  |  | 

From ChEMBL document CHEMBL1142507, “Novel potent and selective Ca2+ release-activated Ca2+ (CRAC) channel inhibitors. Part 3: synthesis and CRAC channel inhibitory activity of 4'-[(trifluoromethyl)pyrazol-1-yl]carboxanilides” (Bioorg Med Chem, 2008)
